Data from ChEMBL document CHEMBL1147858, “Short-chain 3-ketoceramides, strong apoptosis inducers against human leukemia HL-60 cells” (Bioorg Med Chem, 2007).
Activity calls are given as the source filed them. The calls are words filed in the database; no cut-off is given here.

Tests used:
Format in all cases: functional, cell-based
Conditions in all cases: Homo sapiens
HL-60 [1] = assay: Effect on apoptosis in HL60 cells assessed as caspase-3 activation at 5 uM by Western blot analysis
Outline: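 HL-60 cells exposed 2–6 h (also 30–90 min) to compound, ethanol vehicle (final EtOH 0.1%); cells pelleted, PBS-washed twice, lysed in urea/SDS/β-mercaptoethanol buffer, boiled 3 min, run on 14% SDS-PAGE, PVDF blot probed with rabbit polyclonal anti-caspase-3 and alkaline phosphatase-coupled goat anti-rabbit; pro- versus active caspase-3 bands read.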

HL-60 [2] = assay: Antileukemic effect against HL60 cells assessed as cell survival at 1 uM after 6 hrs by MTT assay relative to C2-Cer
Outline: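 Serum-free RPMI 1640 HL-60 suspension (0.4–1 × 10^6 cells/mL after two washes), […] per well; compounds added from ethanol stocks (1–20 mM), final EtOH 0.1%, vehicle control 0.1% EtOH; 6 h exposure; MTT (10 µL of 5 mg/mL) added 2 h before end; formazan dissolved with 0.04 M HCl in isopropanol.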

HL-60 [3] = assay: Effect on apoptosis in HL60 cells assessed as mitochondrial cytochrome C release at 5 uM by Western blot analysis
Outline: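 HL-60 cells (6 × 10^6 cells/mL) treated for various periods, ethanol vehicle; PBS-washed, Dounce-homogenized in HEPES/KCl/EDTA/EGTA/DTT buffer with protease inhibitors; 1000g spin removes nuclei/heavy membranes, mitochondria-rich fraction pelleted, supernatant spun at 100,000g for cytosol; both fractions immunoblotted with anti-cytochrome c.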

HL-60 [4] = assay: Induction of apoptosis in HL60 cells assessed as DNA fragmentation at 5uM
Outline: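 HL-60 cells (2 × 10^6 cells/2 mL) exposed for various periods, ethanol vehicle; lysed in Tris/EDTA/0.5% Triton X-100, soluble lysate treated with RNase A (0.2 mg/mL, 1 h, 37 °C) then proteinase K (0.2 mg/mL, 50 °C, 30 min); DNA isopropanol-precipitated overnight at −20 °C, run on 2.0% agarose at 50 V, ethidium bromide stained, UV visualized.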

Row | Structure (SMILES) | Activity (HL-60 [1]) | Activity (HL-60 [2]) | Activity (HL-60 [3]) | Activity (HL-60 [4])
1 | CCCCCCCCCCCCC/C=C/C(=O)[C@H](CO)NC(C)=O | Active | Active | Active | Active
2 | CCCCCCCCCCCCC/C=C/C(=O)[C@H](COC)NC(C)=O | Active | Active | Active | Active
3 | CCCCCCCCCCC/C=C/C=C/C(=O)[C@H](CO)NC(C)=O | Active | inactive | Active | –
